The text below walks through data of paper PMC3061239 (Bioconjugate chemistry, 2010).

SMILES strings stand for the structures.

The conditions of data set [1]: 5 min; cited from earlier work.
Data set [2] is described as follows: Biodistribution of [^18F]7 in rats after i.v. injection. Type of data set: in vivo, Sprague-Dawley rats. The conditions noted are these: for Distribution, blood / Distribution, bone / Distribution, brain / Distribution, fat / Distribution, heart / Distribution, kidney / Distribution, liver / Distribution, lung / Distribution, muscle / Distribution, pancreas / Distribution, spleen: male Sprague-Dawley rats, mean ± SD. In short, it runs like this:
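Adult male Sprague-Dawley rats (170–250 g) under 2–3 % isoflurane/O2 received ~20–25 μCi/100 μL tracer (formulated in 3% HSA) via lateral tail vein. Killed at 5, 30, 60, 120 min, 4–8 rats per time; bone and fat taken only at 5 and 60 min (4 rats). Tissues weighed and gamma-counted alongside injectate standard dilution. Expressed as %ID/g, mean ± SD; Student's t-test.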

Data set [3] in a line: MicroPET imaging, myocardial tissue time-activity curves. It is filed as in vivo. Conditions: male Sprague-Dawley rats.
Where [4] appears, read: 5 min post-i.v. injection, rats.

Turning to `CCCCCCCCC([18F])CCCCC1CC1CC(=O)O` (racemic) [[^18F]FCPHA, trans-9-(RS)-[^18F]fluoro-3,4-(RS,RS) methyleneheptadecanoic acid], the “uptake in rat myocardium” value in data set [1] was “approximately 1.5 %ID/gram tissue”.
Consider `O=C(O)CCCCCCCCCCCCCCc1ccc(OCC[18F])cc1` [[^18F]7, 15-(4-(2-[^18F]fluoroethoxy)phenyl)pentadecanoic acid], for which, in data set [2] (setting [4]), the “Ratio of activity heart:blood” value came out at 2.55 and the “Ratio of activity heart:skeletal muscle” value is given as 8.3. Further, the “Uptake in heart at 30 min as percentage of the 5 min activity” value in data set [2] (30 min post injection vs 5 min, rats) was 35%. Moreover, the “Uptake in heart relative to blood” value in data set [2] (120 min post injection, rats) is recorded as “approximately 1.4 fold”. Further, in data set [2] (5 min post i.v. injection), the “Distribution, blood” value was 0.76 ± 0.05 %ID/gram; the “Distribution, bone” value amounted to 0.28 ± 0.01 %ID/gram; the “Distribution, brain” value worked out at 0.11 ± 0.01 %ID/gram; the “Distribution, fat” value turned out to be 0.14 ± 0.02 %ID/gram. For the same compound, in data set [2] (5 min post i.v. injection), the “Distribution, heart” value turned out to be 2.00 ± 0.44 %ID/gram; the “Distribution, kidney” value is recorded as 1.30 ± 0.09 %ID/gram; the “Distribution, liver” value worked out at 2.71 ± 0.37 %ID/gram; the “Distribution, lung” value is 1.26 ± 0.32 %ID/gram. Moreover, in data set [2] (5 min post i.v. injection), the “Distribution, muscle” value came to 0.23 ± 0.03 %ID/gram; the “Distribution, pancreas” value was determined as 0.73 ± 0.07 %ID/gram; the “Distribution, spleen” value came out at 0.94 ± 0.05 %ID/gram. Besides, in data set [2] (30 min post i.v. injection), the “Distribution, blood” value is on record as 0.75 ± 0.06 %ID/gram; the “Distribution, brain” value was 0.13 ± 0.01 %ID/gram; the “Distribution, heart” value is given as 0.72 ± 0.10 %ID/gram; the “Distribution, kidney” value was 1.26 ± 0.08 %ID/gram. For the same compound, in data set [2] (30 min post i.v. injection), the “Distribution, liver” value is on record as 1.39 ± 0.09 %ID/gram; the “Distribution, lung” value came out at 0.87 ± 0.06 %ID/gram; the “Distribution, muscle” value was 0.24 ± 0.04 %ID/gram; the “Distribution, pancreas” value was determined as 0.50 ± 0.03 %ID/gram. Further, the “Distribution, spleen” value in data set [2] (30 min post i.v. injection) is on record as 0.63 ± 0.07 %ID/gram. In data set [2] (60 min post i.v. injection), the “Distribution, blood” value stood at 0.56 ± 0.06 %ID/gram; the “Distribution, bone” value is given as 0.33 ± 0.06 %ID/gram; the “Distribution, brain” value came out at 0.10 ± 0.01 %ID/gram; the “Distribution, fat” value was determined as 0.17 ± 0.01 %ID/gram. Besides, in data set [2] (60 min post i.v. injection), the “Distribution, heart” value was found to be 0.86 ± 0.28 %ID/gram; the “Distribution, kidney” value worked out at 1.02 ± 0.15 %ID/gram; the “Distribution, liver” value is given as 0.81 ± 0.10 %ID/gram; the “Distribution, lung” value came to 0.95 ± 0.27 %ID/gram. For the same compound, in data set [2] (60 min post i.v. injection), the “Distribution, muscle” value stood at 0.21 ± 0.02 %ID/gram; the “Distribution, pancreas” value was 0.42 ± 0.04 %ID/gram; the “Distribution, spleen” value came to 0.57 ± 0.11 %ID/gram. Besides, in data set [2] (120 min post i.v. injection), the “Distribution, blood” value came to 0.26 ± 0.06 %ID/gram; the “Distribution, brain” value came out at 0.06 ± 0.01 %ID/gram; the “Distribution, heart” value worked out at 0.34 ± 0.04 %ID/gram; the “Distribution, kidney” value was determined as 0.52 ± 0.07 %ID/gram. In data set [2] (120 min post i.v. injection), the “Distribution, liver” value is on record as 0.49 ± 0.07 %ID/gram; the “Distribution, lung” value is reported as 0.52 ± 0.06 %ID/gram; the “Distribution, muscle” value was determined as 0.12 ± 0.01 %ID/gram; the “Distribution, pancreas” value was determined as 0.28 ± 0.02 %ID/gram. Moreover, the “Distribution, spleen” value in data set [2] (120 min post i.v. injection) is given as 0.40 ± 0.06 %ID/gram. For the same compound, in data set [2] (bone activity between 5 and 60 min, rats), the “metabolic defluorination (bone activity)” value was “no significant metabolic defluorination”. Also, in data set [2] (from 5 to 60 min, rats, P = 0.04), the “Increase of activity in fat” value is reported as 20%. The “accumulation in bone on PET images” value in data set [3] is “no evidence of accumulation in bone”.
